Assays:
A549 [1] = assay: Evaluated for the antineoplastic activity against A549 lung (nonsmall cell) tumor xenograft in nude mice after administering 3 injections (intra peritoneally) at a dose of 200 mg/kg; format: functional, Homo sapiens
Outline: (§1)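 Nude mice bearing human tumor xenografts; compound given intraperitoneally as three injections at 4-day intervals. Antitumor activity expressed as % T/C at each dose level. Performed under the NCI Developmental Therapeutics Program.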

A549 [2] = assay: Evaluated for the antineoplastic activity against A549 lung (nonsmall cell) tumor xenograft in nude mice after administering 3 injections (intra peritoneally) at a dose of 100 mg/kg; format: functional, Homo sapiens; outline: as §1
A498 = assay: Evaluated for the inhibitory concentration required to cause growth inhibition of A498Rem- renal cell line using the MTT Cytotoxicity Assay; format: functional, cell-based; conditions: Homo sapiens
Outline: (§2)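 MTT microculture tetrazolium growth assay on human cell lines and normal fibroblasts. Cells seeded at 1000 cells/well, with compound added 24 h after plating. Cultures then incubated a further 6 days at 37 °C before MTT read-out of growth versus untreated cells.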

A-427 = assay: Evaluated for the inhibitory concentration required to cause growth inhibition of A427Mer- cell line of lung using the MTT Cytotoxicity Assay; format: functional, cell-based; conditions: Homo sapiens; outline: as §2
A704 = assay: Evaluated for the inhibitory concentration required to cause growth inhibition of A704Rem- renal cell line using the MTT Cytotoxicity Assay; format: functional, cell-based; conditions: Homo sapiens; outline: as §2
A673 = assay: Evaluated for the inhibitory concentration required to cause growth inhibition of A673Mer+ sarcoma cell line using the MTT Cytotoxicity Assay; format: functional, cell-based; conditions: Homo sapiens; outline: as §2
A 172 = assay: Evaluated for the inhibitory concentration required to cause growth inhibition of A172Mer- cell line of central nervous system (CNS) using the MTT Cytotoxicity Assay; format: functional, cell-based; conditions: Homo sapiens; outline: as §2
CCD 19Lu = assay: Evaluated for the inhibitory concentration required to cause growth inhibition of CCD-19Lu fibroblasts cell line using the MTT Cytotoxicity Assay; format: functional, cell-based; conditions: Homo sapiens; outline: as §2
DOD-1 = assay: Evaluated for the inhibitory concentration required to cause growth inhibition of DOD-1 breast cell line using the MTT Cytotoxicity Assay; format: functional, cell-based; conditions: Homo sapiens; outline: as §2
NCI-H460 = assay: Evaluated for the inhibitory concentration required to cause growth inhibition of H460 cell line of lung using the Microculture Tetrazolium (MTT) Cytotoxicity Assay; format: functional, cell-based; conditions: Homo sapiens; outline: as §2
NCI-H358 = assay: Evaluated for the inhibitory concentration required to cause growth inhibition of H358M cell line of lung using the Microculture Tetrazolium (MTT) Cytotoxicity Assay; format: functional, cell-based; conditions: Homo sapiens; outline: as §2
NCI-H125 = assay: Evaluated for the inhibitory concentration required to cause growth inhibition of H125 cell line of lung using the Microculture Tetrazolium (MTT) Cytotoxicity Assay; format: functional, cell-based; conditions: Homo sapiens; outline: as §2
NCI-H322M = assay: Evaluated for the inhibitory concentration required to cause growth inhibition of H322M cell line of lung using the Microculture Tetrazolium (MTT) Cytotoxicity Assay; format: functional, cell-based; conditions: Homo sapiens; outline: as §2
NCI-H23 = assay: Evaluated for the inhibitory concentration required to cause growth inhibition of H23 cell line of lung using the Microculture Tetrazolium (MTT) Cytotoxicity Assay; format: functional, cell-based; conditions: Homo sapiens; outline: as §2
[3] = Evaluated for the antineoplastic activity against LOX amelanotic melanoma tumor xenograft in nude mice after administering 3 injections (intra peritoneally) at a dose of 12.5 mg/kg; format: functional, Homo sapiens; outline: as §1
[4] = Evaluated for the antineoplastic activity against LOX amelanotic melanoma tumor xenograft in nude mice after administering 3 injections (intra peritoneally) at a dose of 25 mg/kg; format: functional, Homo sapiens; outline: as §1
[5] = Evaluated for the antineoplastic activity against LOX amelanotic melanoma tumor xenograft in nude mice after administering 3 injections (intra peritoneally) at a dose of 50 mg/kg; format: functional, Homo sapiens; outline: as §1
[6] = Evaluated for the antineoplastic activity against LX-1 lung (small cell) tumor xenograft in nude mice after administering 3 injections (intra peritoneally) at a dose of 100 mg/kg; format: functional, Homo sapiens; outline: as §1
[7] = Evaluated for the antineoplastic activity against LX-1 lung (small cell) tumor xenograft in nude mice after administering 3 injections (intra peritoneally) at a dose of 25 mg/kg; format: functional, Homo sapiens; outline: as §1
[8] = Evaluated for the antineoplastic activity against LX-1 lung (small cell) tumor xenograft in nude mice after administering 3 injections (intra peritoneally) at a dose of 50 mg/kg; format: functional, Homo sapiens; outline: as §1
LOX IMVI = assay: Evaluated for the inhibitory concentration required to cause growth inhibition of LOX melanoma cell line using the MTT Cytotoxicity Assay; format: functional, cell-based; conditions: Homo sapiens; outline: as §2
[9] = Evaluated for the antineoplastic activity against LOX amelanotic melanoma tumor xenograft in nude mice after administering 3 injections (intra peritoneally) at a dose of 100 mg/kg; format: functional, Homo sapiens; outline: as §1
MCF7 = assay: Evaluated for the inhibitory concentration required to cause growth inhibition of MCF-7 breast cell line using the MTT Cytotoxicity Assay; format: functional, cell-based; conditions: Homo sapiens; outline: as §2
[10] = system: MAR BEL fibroblasts cell line; assay: Evaluated for the inhibitory concentration required to cause growth inhibition of MAR BEL fibroblasts cell line using the MTT Cytotoxicity Assay; format: functional, cell-based; conditions: Homo sapiens; outline: as §2
L1210 [11] = assay: Evaluated for the antineoplastic activity against L1210 leukemia tumor xenograft in nude mice after administering 5 injections (intra peritoneally) at a dose of 21.6 mg/kg; format: functional, Mus musculus
Outline: (§3)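 Mice bearing L1210 leukemia dosed intraperitoneally once daily for 5 successive days (five injections). Activity reported as % T/C at each dose. Performed under the NCI Developmental Therapeutics Program.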

[12] = Evaluated for the antineoplastic activity against M5 sarcoma tumor xenograft in nude mice after administering 4 injections (intra peritoneally) at a dose of 12.5 mg/kg; format: functional, Mus musculus
Outline: (§4)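 M5 sarcoma-bearing mice given four intraperitoneal injections at 4-day intervals. Activity reported as % T/C per dose. Performed under the NCI Developmental Therapeutics Program.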

[13] = Evaluated for the antineoplastic activity against M5 sarcoma tumor xenograft in nude mice after administering 4 injections (intra peritoneally) at a dose of 25 mg/kg; format: functional, Mus musculus; outline: as §4
[14] = Evaluated for the antineoplastic activity against M5 sarcoma tumor xenograft in nude mice after administering 4 injections (intra peritoneally) at a dose of 50 mg/kg; format: functional, Mus musculus; outline: as §4
L1210 [15] = assay: Evaluated for the antineoplastic activity against L1210 leukemia tumor xenograft in nude mice after administering 5 injections (intra peritoneally) at a dose of 36 mg/kg; format: functional, Mus musculus; outline: as §3
L1210 [16] = assay: Evaluated for the antineoplastic activity against L1210 leukemia tumor xenograft in nude mice after administering 5 injections (intra peritoneally) at a dose of 60 mg/kg; format: functional, Mus musculus; outline: as §3
NCI/ADR-RES = assay: Evaluated for the inhibitory concentration required to cause growth inhibition of MCF-7ADR breast cell line using the MTT Cytotoxicity Assay; format: functional, cell-based; conditions: Homo sapiens; outline: as §2
MX1 [17] = assay: Evaluated for the antineoplastic activity against MX-1 mammary tumor xenograft in nude mice after administering 3 injections (intra peritoneally) at a dose of 150 mg/kg; format: functional, Homo sapiens; outline: as §1
MX1 [18] = assay: Evaluated for the antineoplastic activity against MX-1 mammary tumor xenograft in nude mice after administering 3 injections (intra peritoneally) at a dose of 300 mg/kg; format: functional, Homo sapiens; outline: as §1
Malme-3M = assay: Evaluated for the inhibitory concentration required to cause growth inhibition of MALME-3M melanoma cell line using the MTT Cytotoxicity Assay; format: functional, cell-based; conditions: Homo sapiens; outline: as §2
OVCAR-4 = assay: Evaluated for the inhibitory concentration required to cause growth inhibition of OVCAR-4 ovarian cell line using the MTT Cytotoxicity Assay; format: functional, cell-based; conditions: Homo sapiens; outline: as §2
OVCAR-3 = assay: Evaluated for the inhibitory concentration required to cause growth inhibition of OVCAR-3 ovarian cell line using the MTT Cytotoxicity Assay; format: functional, cell-based; conditions: Homo sapiens; outline: as §2
HOS-TE85 = assay: Evaluated for the inhibitory concentration required to cause growth inhibition of TE85Mer+ sarcoma cell line using the MTT Cytotoxicity Assay; format: functional, cell-based; conditions: Homo sapiens; outline: as §2
TE-671 = assay: Evaluated for the inhibitory concentration required to cause growth inhibition of TE-671 cell line of central nervous system (CNS)using the MTT Cytotoxicity Assay; format: functional, cell-based; conditions: Homo sapiens; outline: as §2
WiDr = assay: Evaluated for the inhibitory concentration required to cause growth inhibition of WiDR colon cell line using the MTT Cytotoxicity Assay; format: functional, cell-based; conditions: Homo sapiens
Outline: (§5)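 MTT cell-growth assay in human cell lines: cells harvested and seeded at 1000 cells/well in 96-well plates. Compound added after 24 h, then cultures incubated a further 6 days at 37 °C. Growth measured with and without agent.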

U-251 = assay: Evaluated for the inhibitory concentration required to cause growth inhibition of U251 cell line of central nervous system (CNS) using the MTT Cytotoxicity Assay; format: functional, cell-based; conditions: Homo sapiens; outline: as §5
RPMI-7951 = assay: Evaluated for the inhibitory concentration required to cause growth inhibition of RPMI7951 melanoma cell line using the MTT Cytotoxicity Assay; format: functional, cell-based; conditions: Homo sapiens; outline: as §2
SK-MEL-5 = assay: Evaluated for the inhibitory concentration required to cause growth inhibition of SK-MEL-5 melanoma cell line using the MTT Cytotoxicity Assay; format: functional, cell-based; conditions: Homo sapiens; outline: as §2
A549 [19] = assay: Evaluated for the inhibitory concentration required to cause growth inhibition of A549Rem- cell line of lung using the MTT Cytotoxicity Assay; format: functional, cell-based; conditions: Homo sapiens; outline: as §2
NCI-H522 (Homo sapiens) = assay: Evaluated for the inhibitory concentration required to cause growth inhibition of H522 cell line of lung using the Microculture Tetrazolium (MTT) Cytotoxicity Assay

Structure (SMILES): C/N=N\N(C)C(=O)NC
- T/C (A549 [1]): -27%
- T/C (A549 [2]): 8%
- IC50 (A498): 37 µM
- IC50 (A-427): 9 µM
- IC50 (A704): 55 µM
- IC50 (A673): 50 µM
- IC50 (A 172): 24 µM
- IC50 (CCD 19Lu): 70 µM
- IC50 (DOD-1): 38 µM
- IC50 (NCI-H460): 70 µM
- IC50 (NCI-H358): 75 µM
- IC50 (NCI-H125): 50 µM
- IC50 (NCI-H322M): 42 µM
- IC50 (NCI-H23): 22 µM
- T/C [3]: 131%
- T/C [4]: 154%
- T/C [5]: 188%
- T/C [6]: -55%
- T/C [7]: 6%
- T/C [8]: -34%
- IC50 (LOX IMVI): 19 µM
- T/C [9]: 230%
- IC50 (MCF7): 30 µM
- IC50 [10]: 65 µM
- T/C (L1210 [11]): 132%
- T/C [12]: 136%
- T/C [13]: 158%
- T/C [14]: 177%
- T/C (L1210 [15]): 146%
- T/C (L1210 [16]): 186%
- IC50 (NCI/ADR-RES): 35 µM
- T/C (MX1 [17]): 15%
- T/C (MX1 [18]): -13%
- IC50 (Malme-3M): 22 µM
- IC50 (OVCAR-4): 35 µM
- IC50 (OVCAR-3): 40 µM
- IC50 (HOS-TE85): 35 µM
- IC50 (TE-671): 46 µM
- IC50 (WiDr): 30 µM
- IC50 (U-251): 33 µM
- IC50 (RPMI-7951): 37 µM
- IC50 (SK-MEL-5): 20 µM
- IC50 (A549 [19]): 60 µM
- IC50 (NCI-H522 (Homo sapiens)): 24 µM
